Data set [1] deals with HeLa. The experiment in a line: Cytotoxicity against human HeLa cells after 3 days by neutral red dye-based photometric method. As to conditions: 72 h. Format: cell-based. A digest of the protocol: (§1)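 Uninfected cells run as in the CPE assay (33 °C, 3 days, same media) with compound. Viability by neutral red staining and 540 nm absorbance. CC50 from dose-response curves, triplicate experiments.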

A short description of data set [2]: Selectivity index, ratio of CC50 for human RD cells to EC50 for Enterovirus D68 […] infected in human RD cells. The data set is classed as toxicity, cell-based. Particulars: read-out: Ratio CC50/EC50. A digest of the protocol: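 RD cells in DMEM with 10% FBS were infected at about 90% confluency at MOI about 0.01, giving full CPE by 3 days, in DMEM with 2% FBS and 30 mM MgCl2 at 33 °C. Compounds and P/S were added 1 h after infection. Viability was read by neutral red uptake (A540). CC50 came from uninfected cells. Means were from triplicates, and SI = CC50/EC50.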

Data set [3] relates to A 172. The experiment in a line: Cytotoxicity against human A172 cells after 3 days by neutral red dye-based photometric method. Format: cell-based. Particulars: a 172, 72 h. Summed up: as §1
In data set [4] the test system is enterovirus D68. Kind of data set: Antiviral activity against Enterovirus D68 US/KY/14-18953 infected in human A172 cells assessed as inhibition of virus-induced cytopathic effect incubated for 5 mins under shaking condition and measured after 3 days by neutral red dye-based photometric method. Format: functional, organism-based. As to conditions: Enterovirus D, US/KY/14-18953, A 172. Summed up:
(§2)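 A172 cells (DMEM, 10% FBS) grown ~90% confluent, infected with EV-D68 at ~MOI 0.3 in DMEM/2% FBS/30 mM MgCl2 and kept at 33 °C. P/S and compounds added 1 h later. Brief orbital shaking, then 3-day incubation. Neutral red staining with 540 nm absorbance. EC50 from best-fit dose-response curves in triplicate.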
On the technique in general: Protection from cytopathic effect is a common read-out in antiviral testing.

A short description of data set [5]: Selectivity index, ratio of CC50 for human RD cells to EC50 for Enterovirus D68 US/MO/14-18949 infected in RD human cells. The data set is classed as toxicity, cell-based. Particulars: read-out: Ratio CC50/EC50.
The subject of data set [6] is enterovirus D68. The experiment in a line: Antiviral activity against Enterovirus D68 […] infected in human RD cells assessed as inhibition of virus-induced cytopathic effect incubated for 5 mins under shaking condition and measured after 3 days by neutral red dye-based photometric method. As to conditions: Enterovirus D. The data set is classed as functional, organism-based. Summed up:
(§3)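 RD cells seeded one day ahead to ~90% confluence, PBS (Mg/Ca) wash, infected at ~MOI 0.01 with EV-D68 in DMEM/2% FBS/30 mM MgCl2 at 33 °C, 5% CO2. Compounds and 1% P/S added after 1 h. Plates shaken ~5 min, held 3 days, viable cells stained with neutral red (66 µg/ml), A540 read. EC50 from dose-response fits, triplicates.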

The test system of data set [7] is enterovirus D68. The experiment in a line: Antiviral activity against Enterovirus D68 US/IL/14-18956 infected in human RD cells assessed as inhibition of virus-induced cytopathic effect incubated for 5 mins under shaking condition and measured after 3 days by neutral red dye-based photometric method. Format: functional, organism-based. As to conditions: Enterovirus D, US/IL/14-18956, RD. A digest of the protocol: as §3

Data set [8] relates to Influenza A virus. The experiment in a line: Antiviral activity against Influenza A virus (A/California/07/2009(H1N1)) at 10 uM after 2 days by plaque assay. The data set is classed as functional, organism-based.
The nature of data set [9]: Selectivity index, ratio of CC50 for human A172 cells to EC50 for Enterovirus D68 US/KY/14-18953 infected in human A172 cells. As to conditions: read-out: Ratio CC50/EC50. The data set is classed as toxicity, cell-based. A digest of the protocol:
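A172 cells kept in DMEM with 10% FBS and 1% P/S, grown to about 90% confluency, then infected at MOI about 0.3 in DMEM with 2% FBS and 30 mM MgCl2 at 33 °C. After 1 h, P/S and compounds were added. Viable cells were stained with neutral red after 3 days (A540). CC50 came from the same assay without virus. EC50 and CC50 were fitted from triplicate dose-response data, and SI = CC50/EC50.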

For data set [10], the system named is enterovirus D68. The experiment in a line: Antiviral activity against Enterovirus D68 US/MO/14-18947 infected in human RD cells assessed as inhibition of virus-induced cytopathic effect incubated for 5 mins under shaking condition and measured after 3 days by neutral red dye-based photometric method. The data set is classed as functional, organism-based. As to conditions: Enterovirus D, US/MO/14-18947, RD. A digest of the protocol:
as §3

The test system of data set [11] is enterovirus D68. The experiment in a line: Antiviral activity against Enterovirus D68 US/KY/14-18953 infected in human SH-SY5Y cells assessed as inhibition of virus-induced cytopathic effect incubated for 5 mins under shaking condition and measured after 3 days by neutral red dye-based photometric method. Format: functional, organism-based. As to conditions: Enterovirus D, US/KY/14-18953, SH-SY5Y. Summed up: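 Virus at ~MOI 1 applied to SH-SY5Y cells (50% DMEM/50% F-12, 10% FBS) at ~90% confluence in DMEM/2% FBS/30 mM MgCl2 at 33 °C. Compounds added after 1 h with 1% P/S, shaken ~5 min, incubated 3 days. Viability read by neutral red uptake (A540). EC50 fitted from dose-response, triplicate.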

In data set [12] the test system is RD. The experiment in a line: Inhibition of 2C protein in Enterovirus D68 US/KY/14-18953 infected in human RD cells assessed as reduction of viral RNA synthesis at 1 uM measured at 9 hrs post infection by reagent-based RT-qPCR method relative to control. Format: cell-based. A digest of the protocol: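 DNase-treated. 1.2 µg reverse-transcribed with oligo(dT)18. qPCR run 95 °C 10 min, then 40 cycles of 95 °C 15 s/60 °C 60 s, with melt curve. Compared with DMSO control, one-way ANOVA, mean of two experiments ± SD.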

Data set [13] is described as follows: Selectivity index, ratio of CC50 for human SH-SY5Y cells to EC50 for Enterovirus D68 US/MO/14-18947 infected in human SH-SY5Y cells. As to conditions: read-out: Ratio CC50/EC50. Format: toxicity, cell-based. A digest of the protocol:
(§4)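 SH-SY5Y cells grown in 50% DMEM/50% F-12 with 10% FBS and 1% P/S to about 90% confluency, then infected at MOI about 1 in DMEM with 2% FBS and 30 mM MgCl2 at 33 °C. Compounds were added after 1 h. Neutral red staining was read at 540 nm after 3 days. CC50 came from uninfected cells under the same conditions. Values were triplicate dose-response fits, and SI = CC50/EC50.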

A short description of data set [14]: Selectivity index, ratio of CC50 for human SH-SY5Y cells to EC50 for Enterovirus D68 US/KY/14-18953 infected in human SH-SY5Y cells. The data set is classed as toxicity, cell-based. As to conditions: read-out: Ratio CC50/EC50. Summed up:
as §4

For data set [15], the system named is A549. Kind of data set: Cytotoxicity against human A549 cells after 3 days by neutral red dye-based photometric method. The data set is classed as cell-based. Particulars: a549, 72 h. Summed up:
as §1

The subject of data set [16] is enterovirus D68. Kind of data set: Antiviral activity against Enterovirus D68 US/MO/14-18947 infected in human A172 cells assessed as inhibition of virus-induced cytopathic effect incubated for 5 mins under shaking condition and measured after 3 days by neutral red dye-based photometric method. Format: functional, organism-based. Particulars: Enterovirus D, US/MO/14-18947, A 172. Summed up: as §2

Data set [17] has as its system Influenza B virus. Kind of data set: Antiviral activity against Influenza B virus (B/Brisbane/60/2008) at 10 uM after 2 days by plaque assay. Format: functional, organism-based.
The subject of data set [18] is RD. The experiment in a line: Inhibition of 2C protein in Enterovirus D68 US/KY/14-18953 infected in human RD cells assessed as reduction of VP1 expression at 1 uM measured at 9 hrs post infection by Western blot analysis. Format: cell-based. Summed up: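 Equal protein separated and blotted to PVDF. Probed with rabbit anti-VP1 and mouse anti-GAPDH (1:3,000), HRP secondary, chemiluminescent detection. Mean of two independent experiments ± SD.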
Background: In western blotting, separated proteins are transferred to a membrane and probed.

The test system of data set [19] is SH-SY5Y. The experiment in a line: Cytotoxicity against human SH-SY5Y cells after 3 days by neutral red dye-based photometric method. Format: cell-based. Particulars: 72 h. A digest of the protocol: as §1

Active and inactive are the calls of the source. The calls are words filed in the database; no cut-off is given here.

The term CC50 denotes the concentration at which the toxic effect on the cells reaches its halfway point. Higher therefore signals lower toxicity to the cells. The term EC50 denotes the concentration needed to bring the measured effect to its halfway point. In general, inhibition refers to the drop in the measured response relative to a control, in per cent. As for `O=C(NCCN1CCCC1)c1cc(-c2cccs2)nc2ccccc12`, the CC50 stood at 41700 nM in data set [1], 65400 nM in data set [3], 83200 nM in data set [15] and 93300 nM in [19]. Moreover, the selectivity ratio worked out at 571 in data set [2]; 800 in [5]; 1310 in data set [9]; 4660 in [13]; 933 in data set [14]. For the same compound, the EC50 in data set [4] came to 50 nM; in data set [6], 70 nM; in data set [7], 50 nM; in [10], 60 nM; in data set [11] it was 100 nM; in data set [16], 200 nM. The result in data set [8] and in data set [17] was inactive. In addition, in data set [12], the inhibition is > 99%. Besides, the inhibition result in data set [18] was “Active”.

Source of the values: ChEMBL document CHEMBL4387709, “Discovery of Quinoline Analogues as Potent Antivirals against Enterovirus D68 (EV-D68)” (J Med Chem, 2019).
